Assay results taken from ChEMBL document CHEMBL1157514, “3-Alkenyl-2-azetidinones as fatty acid amide hydrolase inhibitors” (Bioorg Med Chem Lett, 2008).
Activity calls are given as the source filed them. The rule behind the calls is not given here.

Key:
[1] = target: T1, Fatty-acid amide hydrolase 1 (Homo sapiens) (UniProt O00519); assay: Inhibition of human FAAH expressed in Escherichia coli at 1 mM
T1 sequence (whole entry): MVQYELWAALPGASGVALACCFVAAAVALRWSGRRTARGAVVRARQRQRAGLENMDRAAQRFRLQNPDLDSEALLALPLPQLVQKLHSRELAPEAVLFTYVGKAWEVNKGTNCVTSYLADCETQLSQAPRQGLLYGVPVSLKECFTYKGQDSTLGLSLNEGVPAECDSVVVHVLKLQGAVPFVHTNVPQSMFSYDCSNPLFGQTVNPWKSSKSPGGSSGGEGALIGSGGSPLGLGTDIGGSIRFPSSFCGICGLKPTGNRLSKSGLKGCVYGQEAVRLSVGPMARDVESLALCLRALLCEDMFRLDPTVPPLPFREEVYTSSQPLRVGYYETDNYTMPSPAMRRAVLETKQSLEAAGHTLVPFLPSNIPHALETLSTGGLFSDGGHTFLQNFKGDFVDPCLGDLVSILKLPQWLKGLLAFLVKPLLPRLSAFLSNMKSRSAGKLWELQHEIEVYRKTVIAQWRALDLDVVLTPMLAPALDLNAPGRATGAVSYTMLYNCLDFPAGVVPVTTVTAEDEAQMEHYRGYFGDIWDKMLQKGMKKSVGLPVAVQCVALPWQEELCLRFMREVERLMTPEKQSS
Summary of the method: (§1)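 Human FAAH expressed in E. coli, in Tris-HCl pH 7.4, was added on ice to compound or DMSO. [3H]-AEA was added (50,000 dpm; 2 µM final) in Tris-HCl with 0.1% BSA, then incubated 10 min at 37 °C. The reaction was stopped on ice with cold MeOH–CHCl3 (1:1) and centrifuged. [3H]-ethanolamine in the aqueous phase was counted by liquid scintillation, with no-enzyme blanks subtracted.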

[2] = target: T2, Fatty-acid amide hydrolase 1 (Homo sapiens, UniProt O00519); assay: Inhibition of human FAAH expressed in Escherichia coli; summary of the method: as §1
T2 sequence (O00519 whole entry): T1 sequence (whole entry)

[3] = target: T3, Monoglyceride lipase (Homo sapiens) (UniProt Q99685); assay: Inhibition of human MGL expressed in Escherichia coli at 1 mM
T3 sequence (whole entry): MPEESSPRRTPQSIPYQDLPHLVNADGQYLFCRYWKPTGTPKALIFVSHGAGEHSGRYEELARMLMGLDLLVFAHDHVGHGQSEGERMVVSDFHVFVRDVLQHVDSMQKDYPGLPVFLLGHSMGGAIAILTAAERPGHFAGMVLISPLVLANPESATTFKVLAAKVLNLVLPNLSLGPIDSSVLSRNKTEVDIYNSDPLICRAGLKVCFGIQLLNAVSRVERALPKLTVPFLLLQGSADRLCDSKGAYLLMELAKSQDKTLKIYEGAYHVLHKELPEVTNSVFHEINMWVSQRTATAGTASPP
Summary of the method: (§2)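 Human MGL expressed in E. coli was run in Tris-HCl pH 8 with [3H]-oleoylglycerol (50,000 dpm; 10 µM final) as substrate. Otherwise the radiometric hydrolysis protocol was similar: compound or DMSO, chloroform–methanol quench, scintillation counting of the aqueous phase, and subtraction of buffer-only blanks.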

Monoglyceride lipase = target: T4, Monoglyceride lipase (Homo sapiens, UniProt Q99685); assay: Inhibition of human MGL expressed in Escherichia coli; summary of the method: as §2
T4 sequence (Q99685 whole entry): T3 sequence (whole entry)

Homo sapiens = organism: Homo sapiens; assay: Selectivity ratio of IC50 for human FAAH over IC50 for human MGL
[4] = target: T5, Pancreatic elastase (Sus scrofa) (UniProt P08419+P00772); assay: Inhibition of pig pancreatic elastase at 10 mM; assay type: protein assay
[5] = target: T5, Pancreatic elastase (Sus scrofa); assay: Inhibition of pig pancreatic elastase at 5 mM; assay type: protein assay
[6] = target: T5, Pancreatic elastase (Sus scrofa); assay: Inhibition of pig pancreatic elastase at 2.5 mM; assay type: protein assay
[7] = target: T5, Pancreatic elastase (Sus scrofa); assay: Inhibition of pig pancreatic elastase at 0.1 mM; assay type: protein assay
[8] = target: T5, Pancreatic elastase (Sus scrofa); assay: Inhibition of pig pancreatic elastase at 100 uM; assay type: protein assay
[9] = Inhibition of penicillin-binding protein R39 assessed as residual activity
Summary of the method: (§3)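 Compound (100 µM) was incubated with PBP (0.8–2.5 µM) for 16 h at 30 °C in 50 mM sodium phosphate pH 7 with 5% DMF; PBP2a and PBP5 also had 0.5 M NaCl. Free PBP was then labelled with 25 µM fluorescein-ampicillin for 45 min and the reaction stopped with SDS-PAGE loading buffer. Gel fluorescence was quantified, background subtracted, and residual activity given as % of initial (triplicate).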

[10] = Inhibition of penicillin-binding protein 2a assessed as residual activity at 100 uM after 16 hrs by SDS-PAGE; summary of the method: as §3
[11] = Inhibition of penicillin-binding protein 2x assessed as residual activity; summary of the method: as §3
[12] = Inhibition of penicillin-binding protein 5 assessed as residual activity at 100 uM after 16 hrs by SDS-PAGE; summary of the method: as §3

Row | SMILES | inhibition [1] [%] | IC50 [2] [µM] | inhibition [3] [%] | further results
1 | C=CCCCC1(CCCC=C)CNC1=O | 80.5 | 259 | 36.3 | –
2 | C=CCC1CNC1=O (racemic) | 56.6 | – | 15.6 | –
3 | C=CCCC(=O)N1CC(CCC=C)C1=O (racemic) | 103 | 21.9 | 58.1 | IC50 (Monoglyceride lipase): 817 µM; Ratio IC50 (Homo sapiens): 37; Activity [4]: inactive; Activity [5]: inactive; Activity [6]: inactive; Activity [7]: inactive
4 | C=CCCC1CNC1=O (racemic) | 48 | – | 8.1 | –
5 | C=CCC1CN([Si](C)(C)C(C)(C)C)C1=O (racemic) | 43.6 | – | 77.5 | –
6 | C=CCCCC1CNC1=O (racemic) | 80.9 | – | 54.9 | –
7 | C=CCCC1CN([Si](C)(C)C(C)(C)C)C1=O (racemic) | 49.5 | – | 69.9 | –
8 | C=CCCCC1(CCCC=C)CN([Si](C)(C)C(C)(C)C)C1=O | 25.2 | – | 10.3 | –
9 | C=CCCCC1CN(C(=O)CCC=C)C1=O (racemic) | 101 | 4.5 | 62.1 | IC50 (Monoglyceride lipase): 657 µM; Ratio IC50 (Homo sapiens): 146; Activity [4]: inactive; Activity [5]: inactive; Activity [6]: inactive; Activity [7]: inactive
10 | C=CCCCC1CN([Si](C)(C)C(C)(C)C)C1=O (racemic) | 76.9 | – | 54.9 | –
11 | C=CCCC(=O)N1CC(CC=C)C1=O (racemic) | 96.5 | 61.8 | 46.4 | Activity [8]: Active; Activity [9]: 73%; Activity [10]: 87%; Activity [11]: 108%; Activity [12]: 104%
